KCNQ1 act: potentiators or activators of KCNQ1 channel, primary screen, cell-based, thallium flux, high-throughput. CHO-K1 KCNQ1, thallium flux FluxOR fluorescence; hits give high values. Potassium voltage-gated channel subfamily KQT member 1 (Homo sapiens), P51787. 310,000 tested, 0.35% active. AID 2648, 2010. B-score at 10 µM;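 active = fluorescence ratio B-score, a plate-corrected score, at least three library SD, with initial intensity B-score within 5 SD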
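Assay system: CHO-K1 cells stably expressing KCNQ1; Medium: assay buffer with matched DMSO; Also added: K+/Tl+ depolarizing stimulus; Dosing: single dose; Timing: dye 90 min, compound 20 min, room temperature; Measured by: kinetic FluxOR thallium fluorescence, 10-s 1-Hz baseline, 110-s post-stimulus read; Read-out: peak-minus-minimum fluorescence over initial fluorescence, negative-control normalized, B-scored.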
hERG rescue: hERG rescue from dofetilide block, primary screen, cell-based, CHO-hERG, FluxOR thallium flux, dofetilide IC70; Voltage-gated inwardly rectifying potassium channel KCNH2 (Homo sapiens), Q12809; dofetilide IC70 present; activation (rescue from dofetilide block), less the hit threshold, % at 10 µM; 310,000 tested, 0.51% active;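 active = activation above the mean of controls blocked by dofetilide plus 5 SD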;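 also: thallium influx through hERG after potassium depolarization seen as dye fluorescence rise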
KCNQ1 inh: inhibitors of human KCNQ1 channel, primary screen, cell-based, thallium flux, high-throughput | Potassium voltage-gated channel subfamily KQT member 1 (Homo sapiens), P51787 | CHO-K1 KCNQ1, FluxOR thallium flux fluorescence; hits give high values | B-score at 10 µM | 310,000 tested, 1.3% active;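 active = compounds whose thallium flux B-score, printed positive for inhibition, exceeds three library SD while starting fluorescence stays within three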;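 also: channel opened by potassium depolarization with thallium stimulus after 20 min compound exposure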
KCNK9 inh: KCNK9 potassium channel inhibitors, primary screen, HEK293 cells, thallium flux | B-score at 10 µM | 310,000 tested, 1.2% active | AID 488922, 2010 | FluxOR thallium flux fluorescence; hits give low values | Potassium channel subfamily K member 9 (Homo sapiens), Q9NPC2;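 active = ratio B-score over 3 SD below the library mean, with starting fluorescence within 5 SD of its mean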;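 also: negative B-score means less thallium flux so channel inhibition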
Kir21 block: inhibitors of mouse Kir2.1 inward-rectifier potassium channel | Inward rectifier potassium channel 2 (Mus musculus), P35561 | HEK293-Kir2.1, FluxOR thallium flux fluorescence; hits give low values | B-score at 10 µM | 310,000 tested, 0.85% active | AID 1672, 2009;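 active = fluorescence ratio B-score at or below minus 3 SD of library scores, with starting-brightness B-score within 2 SD, cut at about -4.2 in these data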;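 also: channel flux triggered by added potassium and thallium sulfate stimulus; B-score of peak minus minimum fluorescence over baseline after thallium stimulus; more negative B-score means stronger Kir2.1 block with less thallium influx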
Target sequence (P35561 whole entry, looked up): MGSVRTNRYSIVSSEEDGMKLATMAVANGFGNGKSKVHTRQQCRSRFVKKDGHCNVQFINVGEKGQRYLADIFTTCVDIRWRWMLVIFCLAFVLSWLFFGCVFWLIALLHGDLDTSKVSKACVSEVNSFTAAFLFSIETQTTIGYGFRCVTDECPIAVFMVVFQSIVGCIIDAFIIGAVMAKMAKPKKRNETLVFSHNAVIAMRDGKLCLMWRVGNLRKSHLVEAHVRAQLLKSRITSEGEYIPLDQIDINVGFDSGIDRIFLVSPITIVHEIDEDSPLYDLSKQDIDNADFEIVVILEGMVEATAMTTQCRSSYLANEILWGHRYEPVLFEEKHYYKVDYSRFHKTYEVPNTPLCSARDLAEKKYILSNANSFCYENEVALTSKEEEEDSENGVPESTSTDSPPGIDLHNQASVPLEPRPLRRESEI
KCNK3 block: human KCNK3 channel inhibitors, primary screen, CHO cells, FluxOR thallium flux, B-score. Potassium channel subfamily K member 3 (Homo sapiens), O14649. FluxOR fluorescence; hits give low values. B-score at 10 µM. 340,000 tested, 0.84% active. AID 602410, 2012;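 active = B-score under library mean minus 4 SD, starting fluorescence ratio at most library mean plus 5 SD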;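 also: more negative B-score means stronger inhibition of thallium flux through KCNK3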
A number is an active result; n = inactive; x = not tested or not shown. Rows were chosen to be rich in hits. Some 3.8% of all compounds tested hit in one or more screens of this group.

SMILES	KCNQ1 act	hERG rescue	KCNQ1 inh	KCNK9 inh	Kir21 block	KCNK3 block
CC(C)(CNC(=O)c1cccc(S(=O)(=O)NCc2ccccc2)c1)N1CCOCC1	n	n	n	n	n	n
Cc1cc2ccccn2c1C(=O)c1ccc(F)cc1	n	n	n	-7.2	n	n
COC(=O)c1c(-c2ccccc2)noc1C	n	5.8	n	n	n	n
Cc1ccccc1CN(C)CC(=O)NC(C)CCc1ccccc1 (stereo not drawn)	n	n	n	n	-11	n
CC(CNS(=O)(=O)c1ccc2c(c1)NC(=O)CCS2)c1ccccc1 (stereo not drawn)	n	n	n	n	n	n
CC(C)CNC(=O)c1ccccc1NC(=O)c1ccc(CSc2ccccc2)cc1	n	n	7	n	n	n
CCN(CC(=O)Nc1c(F)cccc1F)C(=O)c1ccc2c(c1)OCCO2	n	n	n	n	n	n
CC(=O)NC(Cc1ccccc1C)C(=O)NC1CCN(C(=O)c2cccc(C)c2)CC1 (stereo not drawn)	n	n	n	n	n	n
COc1ccc(NC2CCCN(C(=O)CCCn3cncn3)C2)cc1OC (stereo not drawn)	n	n	n	n	n	n
CCN(Cc1ccccc1)S(=O)(=O)c1ccc(C(=O)N(CCCN(C)C)c2nc3cc4c(cc3s2)OCO4)cc1	n	n	6	n	n	n
Cc1cccn2c(=O)c3cc(C(=O)NC4CCCCC4)c(=N)n(Cc4ccccc4)c3nc12	n	n	7	n	n	n
Cc1sc(NC(=O)CN2C(=O)NC3(CCCC3)C2=O)nc1-c1ccc(F)cc1	n	n	n	n	n	n
OC1CCCN(c2c3c(nc4cc(-c5cccc(F)c5)nn24)CCCC3)C1 (stereo not drawn)	n	n	n	n	n	n
CCCOc1ccc(CN(CCC#N)C(=S)NC(=O)c2ccccc2)cc1	14	59.2	n	n	n	n
CC(C)(C)C1CCC(=O)N(CCOc2ccccc2)CC1 (stereo not drawn)	n	n	n	n	-5.6	n
C#Cc1cccc(N2C(=O)C3C4C=CC(C3C2=O)C2C(=O)N(c3cccc(C#C)c3)C(=O)C42)c1 (stereo not drawn)	x	x	x	x	x	n
Cc1ccsc1/C=N/NC(=O)c1ccccn1	n	4.7	n	n	n	n
O=C(NC(=S)Nc1cccc(C(F)(F)F)c1)c1csnn1	63	54	n	n	n	n
Cc1cc(C)n(-c2ccc(C(=O)N3CCN(c4ccccn4)CC3)cc2)n1	x	x	x	x	x	n
CCCC[C@H](CN(N=O)[C@@H](Cc1ccccc1)CN(C)N=O)N(CCc1ccccc1)N=O	n	n	6	n	n	n
CCN(Cc1ccccc1)S(=O)(=O)c1ccc(C(=O)N(CCCN(C)C)c2nc3c(C)c(C)ccc3s2)cc1	n	n	8	n	-4.5	n
N=c1c2c(-c3ccccc3)c(-c3ccccc3)n(Cc3ccco3)c2ncn1CCN1CCOCC1	n	n	n	n	-5.3	n
O=c1c2cc(Br)ccc2nc(-c2ccccc2)n1O	11	16.9	n	n	n	n
Cc1ccc(CNC2CCCCC2)s1	n	n	n	n	n	n
COCCCNCCCCOc1ccccc1-c1ccccc1	n	n	n	n	-4.55	n
SMILES	KCNQ1 act	hERG rescue	KCNQ1 inh	KCNK9 inh	Kir21 block	KCNK3 block
Clc1ccccc1OCCN1CCCCC1	n	n	n	n	n	n
Nc1ccc(Oc2ccc3c(c2)C(=O)NC3=O)cc1	n	n	n	n	n	n
COc1ccc(CN(C)C(=O)Cn2cc(C)c(=O)[nH]c2=O)cc1OC	x	x	x	x	x	n
Cc1cc(Cn2nc(C(=O)NCc3cccc(C(F)(F)F)c3)cc2-c2ccccc2)on1	x	x	x	x	x	-9.7
COc1cc(C(=O)NS(=O)(=O)c2ccccc2C)ccc1Cc1cn(C)c2ccc(NC(=O)OC3CCCC3)cc12	n	n	10	n	n	x
COc1ccc(CCNCc2cc(C)n(-c3ccc(OC)cc3)c2C)cc1	n	n	n	n	-4.75	n
O=C1C2C3c4ccccc4C(c4ccccc43)C2c2nc3ccccc3n21 (stereo not drawn)	n	n	n	-7.7	n	n
COc1ccc(CN2CCCC(N3CCN(c4cccc(Cl)c4)CC3)C2)cc1OC (stereo not drawn)	n	n	n	n	n	n
Cc1ccc(COc2ccsc2C(=O)O)cc1	x	x	x	x	x	n
OC1CCN(c2c3c(nc4cc(-c5ccc(F)cc5)nn24)CCC3)CC1	n	n	n	n	n	n
CC1CCCN(CCOCCOc2ccc(Br)cc2Cl)C1 (stereo not drawn)	n	n	n	n	n	n
O=S(=O)(NCc1csc(-c2cccs2)n1)c1cccc(C(F)(F)F)c1	n	n	n	n	-11	n
O=[N+]([O-])c1ccc(Cl)c(S(=O)(=O)/N=C(/c2ccccc2)N2CCOCC2)c1	n	n	n	n	n	n
COc1ccc(CSCCNC(=S)Nc2ccccc2)cc1Cl	n	n	n	n	n	n
Cc1ccc(-c2nc(SC(C)C(=O)N3CCCC3)n[nH]2)cc1 (stereo not drawn)	n	n	n	n	n	n
Cc1ccc(C)c(CN2CCNC2=O)c1	n	n	n	n	n	n
O=C(O)CCN1C(=O)c2ccc(Oc3ccc([N+](=O)[O-])cc3)cc2C1=O	n	n	n	n	n	n
CC(C)Cn1c(O)c(N=NC(=O)c2cccc(S(=O)(=O)N3CCCCC3)c2)c2ccccc21	n	n	n	-7.9	n	n
CCCN(Cc1nnc(-c2ccccc2Cl)o1)C(=O)c1cc([N+](=O)[O-])cc([N+](=O)[O-])c1	n	n	n	n	n	n
CCC(=O)OCCNc1cc(Sc2nc3ccccc3s2)c2nonc2c1[N+](=O)[O-]	n	n	6	n	n	n
CC(C)COc1ccc(-c2nn(-c3ccccc3)cc2C(=O)Nc2nccs2)cc1	9	14	n	n	n	n
O=C(NC1CC2CCCC(C1)N2Cc1cccs1)c1ccc([N+](=O)[O-])cc1 (stereo not drawn)	n	n	n	n	n	x
COC(=O)C1=C(C)N(Cc2ccccc2)C(=NCCCCO)N[C@H]1CCc1ccccc1	n	n	n	n	-5.1	n
COc1ccc(C[C@H]2CN3C(=NC[C@@H]3Cc3ccccc3)N2CCNC(=O)c2ccc(C)c(Br)c2)cc1	n	n	9	n	-4.2	n
N=c1c2c(-c3ccccc3)c(-c3ccccc3)n(Cc3ccco3)c2ncn1CCCO	n	n	n	n	-5.5	n
CCOc1cc(CNCCCN2CCOCC2)cc(Br)c1OCc1ccccc1Cl	n	n	n	n	-6.3	n
CCOc1ccc(C(Nc2cccnc2)c2cc(Cl)c3cccnc3c2O)cc1 (stereo not drawn)	n	n	8	n	n	n
COc1cccc(NC(=O)c2ccccc2-c2ccccc2)c1	n	n	n	n	-4.2	n
